Xi reactivation = X-chromosome reactivation activator. XiGFP mouse fibroblasts, % GFP-positive cells imaging, 3 d; cells co-treated with 5-aza-dC sensitizer; scaled so ellipticine positive control = 100%. activation, % at 7.58 µM. actives 0.055% (n = 360,000);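 active = mean normalized replicate activation at least 10% and every replicate at or above 10%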;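 note: 0% = median of on-plate neutral control wells and 100% = ellipticine 6 µM median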
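material = 68-5-11 XiGFP fibroblast line | medium = DMEM plus 5-aza-dC sensitizer | schedule = 3 days compound exposure | benchmarks = positive control ellipticine, 6 µM final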
RAD52 anneal inh = inhibitors of human RAD52 DNA annealing | P43351 | inhibition, % at 18.7 µM | recombinant RAD52 DNA annealing, FRET fluorescence | actives 0.46% (n = 360,000);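 active = every replicate showing at least 50% inhibition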
RAD54 inh = RAD54 (human) branch migration inhibition; Q92698; RAD54 Holliday junction branch migration, FAM/BHQ fluorescence; inhibition, % at 10.4 µM; actives 0.14% (n = 360,000);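 active = mean normalized replicate activity at least 40 and at least half of replicates scoring 40 or more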;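 note: 0% = median of neutral control wells and 100% = median of positive control wells; inhibitors cause a drop in the FAM fluorescence signal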
Target sequence (Q92698 whole entry, looked up): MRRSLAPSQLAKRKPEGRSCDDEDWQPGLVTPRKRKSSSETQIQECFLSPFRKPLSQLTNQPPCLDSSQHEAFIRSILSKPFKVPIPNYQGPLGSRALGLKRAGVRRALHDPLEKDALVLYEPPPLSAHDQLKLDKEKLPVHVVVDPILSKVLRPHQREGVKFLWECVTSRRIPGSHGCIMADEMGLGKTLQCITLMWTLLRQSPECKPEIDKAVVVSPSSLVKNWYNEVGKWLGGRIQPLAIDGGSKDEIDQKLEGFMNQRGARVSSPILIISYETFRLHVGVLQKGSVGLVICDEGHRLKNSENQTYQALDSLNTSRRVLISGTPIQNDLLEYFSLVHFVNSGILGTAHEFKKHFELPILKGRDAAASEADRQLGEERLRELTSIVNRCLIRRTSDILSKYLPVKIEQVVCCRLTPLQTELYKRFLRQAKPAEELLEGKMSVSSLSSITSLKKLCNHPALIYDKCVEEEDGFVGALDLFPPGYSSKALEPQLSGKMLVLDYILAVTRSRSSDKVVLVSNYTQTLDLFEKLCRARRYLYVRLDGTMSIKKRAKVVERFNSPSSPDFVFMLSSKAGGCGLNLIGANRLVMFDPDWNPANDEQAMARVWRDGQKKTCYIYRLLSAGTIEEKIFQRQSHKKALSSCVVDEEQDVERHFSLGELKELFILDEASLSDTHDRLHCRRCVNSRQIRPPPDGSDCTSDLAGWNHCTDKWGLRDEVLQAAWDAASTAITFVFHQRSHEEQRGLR
PglD inh = PglD (C. jejuni) enzyme inhibition; purified PglD enzyme, DTNB colorimetric CoA detection; inhibition, % at 12.5 µM; actives 0.098% (n = 360,000); AID 602405; in the data active = inhibition above about 16%, passing the limit was not always enough
E-selectin induc = induces E-selectin expression in human endothelial cells | activation, % at 7.58 µM | P16581 | HUVEC E-selectin immunofluorescence imaging; normalized: neutral wells 0, TNF-alpha wells 100 | actives 0.37% (n = 260,000) | AID 686992;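 active = mean E-selectin-positive cell signal at least 10% of the positive control, reached in at least 60% of replicates, without over 20% cell loss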
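Read-out: % PE-positive cells | Test system: HUVEC | Doses: One compound dose added by pin transfer | Buffer or medium: EGM-2 over gelatin coat | Signal: Immunofluorescence imaging | Benchmarks: TNF-alpha, DMSO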
rRNA inh HTS = selective bacterial rRNA inhibition in E. coli | E. coli WT GFP vs humanized-ribosome RFP mutants, fluorescence, 24 h; active compounds read low; DMSO median 0, no signal -100 | GFP signal change (wild-type ribosome), % (no concentration beside the values) | actives 1.6% (n = 350,000);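 active = significant combined selectivity score with lowered wild-type GFP, culture density cut under 30%, mutant RFP and density less affected; inactive = any of these conditions unmet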
* marks the source's active call; other numbers are inactive results; i = inactive; . = no result given. An excerpt weighted towards active compounds, which were near 2% of everything screened.

SMILES	Xi reactivation	RAD52 anneal inh	RAD54 inh	PglD inh	E-selectin induc	rRNA inh HTS
CC[n+]1c(/C=C/C=C/N(C(C)=O)c2ccccc2)sc2cc(OC)ccc21	51.6*	i	.	.	.	29.1
CCS(=O)(=O)Nc1ccc2c(c1)C(=O)N(C)C[C@H](OC)[C@H](C)CN(C(=O)COC)[C@H](C)CO2	0.2	.	.	.	-0.1	0.8
CCOC(=O)c1c(CSC(=N)N)n(C)c2cc(Br)c(OC(C)=O)cc12	0.1	26.6	.	.	.	-27.0*
COc1ccc(Cn2c(O)c(C=Nc3ccccc3C(=O)O)c3ccccc3c2=O)cc1	-0.1	-24.9	12.1	-17.7	.	-13.2
CCN(CC)c1ccc2cc(-c3nc(-c4ccc(OC)cc4)cs3)c(=O)oc2c1	115.0*	-499.5	.	.	0.7	67.3
CC(C)NC(=O)Nc1ccc2c(c1)CC(=O)N([C@H](C)CO)C[C@H](C)[C@H](CN(C)S(=O)(=O)c1ccc(F)cc1)O2	0.0	-8.5	9.7	-2.8	-2.5	1.2
CSc1cccc(NC(=O)c2ccc(CN3CCc4ccccc4C3)cc2)c1	0.0	-16.4	-4.4	2.4	.	-23.2*
CCCCCCOc1ccc(C(CC(=O)NC)C(=O)O)cc1 (stereo unspecified)	0.0	-17.4	-6.1	-8.6	.	2.6
O=C(C(=O)N1CCC(CNS(=O)(=O)c2ccc(F)c(F)c2)CC1)c1cc2ccccc2o1	0.1	-25.6	.	.	0.2	-12.4*
COc1ccccc1-c1ccc(SCc2cccc(F)c2)nn1	0.0	-38.2	.	.	22.4	-29.5*
C[C@H]1CN([C@@H](C)CO)S(=O)(=O)c2ccc(C#CC3CCCC3)cc2O[C@H]1CN(C)C(=O)c1cccc(F)c1	-0.9	.	.	.	1.2	1.2
Cc1cc(OCC(=O)N(C)Cc2ccccc2)ccc1Cl	0.0	-2.7	-4.7	-8.4	0.0	-29.9*
CCC(=O)N1C[C@@H](C)[C@@H](OC)CN(C)C(=O)c2ccc(NC(=O)Nc3ccccc3)cc2OC[C@@H]1C	0.2	12.6	1.0	3.8	-0.1	-3.0
C[C@H](CO)N1C[C@H](C)[C@H](CN(C)C(=O)Nc2cccc(F)c2)Oc2ncc(C3=CCCCC3)cc2C1=O	0.2	30.0	8.6	0.8	-0.4	-1.4
O=C(NC1CCC1)[C@@H]1[C@@H](CO)[C@@H]2Cn3c(ccc(-c4ccccc4F)c3=O)[C@@H]2N1Cc1ccncc1	0.4	85.2*	11.3	-0.7	0.5	-2.6
COCC(=O)N1[C@@H](CO)[C@H](c2ccccc2)C12CN(C(=O)c1cccnc1)C2	0.2	.	.	.	.	3.8
COc1ccccc1-c1nnc(C2CCN(S(=O)(=O)c3cccc([N+](=O)[O-])c3)CC2)o1	0.0	-7.6	2.6	-0.5	.	-22.5*
Cc1nc2c(C)c(C)c(C)c(C)c2nc1C	0.0	4.1	-6.1	-4.0	-2.0	5.6
Oc1ccc(N=Nc2n[nH]c(-c3ccc(Cl)cc3)n2)cc1	.	-1.4	5.1	1.9	.	-17.7*
CC(=O)Nc1cccc(-c2cc(NC(C)=O)c3ncc(-c4cccc(C(C)=O)c4)n3c2)c1	0.8	-28.6	12.4	-1.1	1.2	0.9
CCOC(=O)c1cnn(-c2ccccn2)c1N	.	.	2.0	0.4	.	.
CCCN1C[C@@H](C)[C@@H](OC)CN(C)C(=O)c2cc(NS(=O)(=O)CC)ccc2OC[C@H]1C	0.4	6.0	-4.6	-1.3	0.0	-0.3
COc1ccc(NC(=O)Nc2ccc3c(c2)C(=O)N([C@@H](C)CO)C[C@H](C)[C@H](CN(C)Cc2ccncc2)OCCCC[C@H](C)O3)cc1	0.0	5.6	-2.0	1.8	2.0	-3.0
Cc1ccc(CSc2nnc([C@@H]3CCCN3C(=O)OC(C)(C)C)o2)cc1	0.2	-6.6	.	.	4.1	-15.6*
O=C(COC(=O)C12CC3CC(CC(O)(C3)C1)C2)NCCc1ccc(Cl)cc1	0.2	4.1	.	.	0.4	-20.0*
SMILES	Xi reactivation	RAD52 anneal inh	RAD54 inh	PglD inh	E-selectin induc	rRNA inh HTS
Cc1noc(C)c1NC(=O)Nc1ccc2c(c1)CC(=O)N([C@@H](C)CO)C[C@H](C)[C@H](CN(C)Cc1ccc(Oc3ccccc3)cc1)O2	0.0	.	15.0	-2.9	398.7*	-9.6
CS(=O)(=O)Nc1ccc2c(c1)[C@H]1C[C@H](CC(=O)NCCc3ccccc3)O[C@H](CO)[C@H]1O2	0.1	-10.1	-6.8	-1.2	-0.1	-0.9
O=C1NC(Cc2ccc(O)cc2)c2nc3ccc(Br)cc3c(=O)n2-c2ncccc21 (stereo unspecified)	0.3	-3.9	.	.	1.7	-21.3*
COc1ccc2c3c(n(C)c2c1)[C@H](CO)N(Cc1ccc2c(c1)OCO2)CC31CN(C(=O)c2ccc3c(c2)OCO3)C1	0.4	-13.8	.	.	-0.6	-2.1
C=CCNc1cccc2c1S(=O)(=O)N[C@@H](Cc1ccccc1)CO2	-0.1	-29.2	.	.	-0.1	-35.9
COc1ccccc1NC(=O)N1CC(=O)N2[C@@H](CO)[C@@H](c3ccc(C#CCC(C)C)cc3)[C@@H]2C1	0.5	.	.	.	.	-14.2
C[C@H](CO)N1C[C@H](C)[C@H](CN(C)Cc2cncnc2)Oc2cc(C#CC3CC3)ccc2S1(=O)=O	0.0	.	.	.	-0.1	-0.7
C[C@@H]1ON(C)[C@H]2C[C@H]3c4[nH]c5cccc(-c6ccc7c(c6)OCO7)c5c4CCN3C(=O)[C@@H]12	0.7	-11.4	.	.	0.0	-39.6
C/C=C/c1ccc2c(c1)O[C@@H](CN(C)C(=O)NCCC)[C@@H](C)CN([C@H](C)CO)S2(=O)=O	0.6	-3.0	6.4	2.8	-0.1	-1.4
O=c1[nH]c(C2CCN(S(=O)(=O)c3ccc4c(c3)OCCO4)CC2)nc2c1nnn2Cc1c(F)cccc1Cl	0.4	-8.9	7.8	3.1	0.0	-8.1
O=C(c1cc(Cl)nc2ccccc12)N(Cc1nnc(-c2ccc(Cl)cc2)o1)C1CC1	0.0	-5.7	.	.	-1.7	-27.4*
O=C(C[C@@H]1C=C[C@@H](NC(=O)Nc2cc(F)ccc2F)[C@H](CO)O1)Nc1ccccc1	-0.1	2.4	-0.6	-0.5	-0.3	-0.7
COCCn1c(-c2ccc(Cl)cc2)cnc1SCC(=O)NCCc1ccc(OC)c(OC)c1	-0.1	-5.2	.	.	.	-21.6*
COC(=O)/C(C#N)=C/c1ccc(-c2ccc(S(N)(=O)=O)cc2)o1	.	-63.6	39.0	-3.9	0.3	-27.2*
Cc1ccc(NC(=O)c2ccc(CSc3ccccn3)cc2)c(O)c1	-0.1	-5.6	.	.	0.6	-35.8*
CC[n+]1c(/C=C2\Sc3ccccc3N2C)ccc2cccc(C)c21	105.1*	i	i	0.6	-0.6	69.2
O=c1c(O)c(-c2cc(O)c(O)c(O)c2)oc2cc(O)cc(O)c12	0.7	-61.1	10.2	0.2	-0.1	-24.0*
COCc1cn(CC[C@H]2CC[C@@H](NC(=O)Cc3cccnc3)[C@@H](CO)O2)nn1	-0.1	2.7	-2.5	-0.9	-0.3	1.5
Cc1c(Cc2ccc3c(c2)OCO3)sc(NC(=O)c2cccc3ccccc23)c1C(N)=O	-0.3	-18.5	-3.1	5.5	.	1.4
Cc1cnc(NC(=O)Cc2c[nH]c3ccccc23)s1	.	-15.3	3.1	3.6	.	-22.4*
